Source: ChEMBL document CHEMBL3414548, “Luotonin-A based quinazolinones cause apoptosis and senescence via HDAC inhibition and activation of tumor suppressor proteins in HeLa cells” (Eur J Med Chem, 2015)
pIC50: −log10 of the molar value. Activity calls are given as the source filed them. The calls are words filed in the database; no cut-off is given here.

Experiments:
[1] = Cytotoxicity against HEK cells after 72 hrs by MTT assay; type: cell-based; details: Homo sapiens, HEK293, 72 h
In short: (§1)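 Cells were seeded at 1×10⁴ per well and preincubated 18 h at 37 °C, 5% CO₂. They were then exposed to 1–256 μM for 72 h with DMSO ≤0.25%. MTT was added for 2 h and formazan was solubilized in extraction buffer before reading OD at 570 nm. IC50 is mean ± SD of three independent experiments. HEK is the normal-cell line; cancer lines were grown in DMEM with 10% serum.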

[2] = test system: K562; assay: Cytotoxicity against human K562 cells after 72 hrs by MTT assay; type: functional, cell-based; details: K562, 72 h; in short: as §1
[3] = test system: HeLa; assay: Cell cycle arrest in human HeLa cells assessed as accumulation at G0/G1 phase at 4 uM after 48 hrs by propidium iodide staining-based flow cytometric analysis (reference value: 62%); type: functional
[4] = test system: HeLa; assay: Cell cycle arrest in human HeLa cells assessed as accumulation at S phase at 4 uM after 48 hrs by propidium iodide staining-based flow cytometric analysis (reference value: 7%); type: functional
[5] = test system: MCF7; assay: Cytotoxicity against human MCF7 cells after 72 hrs by MTT assay; type: functional, cell-based; details: MCF7, 72 h; in short: as §1
[6] = test system: HeLa; assay: Cell cycle arrest in human HeLa cells assessed as accumulation at G2/M phase at 4 uM after 48 hrs by propidium iodide staining-based flow cytometric analysis (reference value: 19%)
[7] = test system: HeLa; assay: Selectivity index, ratio of IC50 for HEK cells to IC50 for human HeLa cells; type: functional
In short: (§2)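 Selectivity index is IC50 in normal HEK cells divided by IC50 in the cancer cell line.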

[8] = test system: HeLa; assay: Cell cycle arrest in human HeLa cells assessed as accumulation at G2/M phase at 4 uM after 48 hrs by propidium iodide staining-based flow cytometric analysis (reference value: 31%); type: functional
[9] = test system: HeLa; assay: Cell cycle arrest in human HeLa cells assessed as accumulation at G1 phase at 8 uM after 48 hrs by propidium iodide staining-based flow cytometric analysis (reference value: 68%); type: functional
[10] = test system: HeLa; assay: Cytotoxicity against human HeLa cells after 72 hrs by MTT assay; type: functional, cell-based; in short: as §1
[11] = test system: HeLa; assay: Cell cycle arrest in human HeLa cells assessed as accumulation at G0 phase at 8 uM after 48 hrs by propidium iodide staining-based flow cytometric analysis (reference value: 3%); type: functional
[12] = test system: HeLa; assay: Cell cycle arrest in human HeLa cells assessed as accumulation at S phase at 8 uM after 48 hrs by propidium iodide staining-based flow cytometric analysis (reference value: 10%); type: functional
[13] = test system: HEK293; assay: Selectivity index, ratio of IC50 for HEK cells to IC50 for human MCF7 cells; type: functional; in short: as §2
[14] = test system: HEK293; assay: Selectivity index, ratio of IC50 for HEK cells to IC50 for human K562 cells; type: functional; in short: as §2
[15] = test system: HeLa; assay: Induction of senescence in human HeLa cells at 4 uM after 72 hrs by X-gal staining-based beta-galactosidase assay; type: functional, cell-based
In short: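 HeLa cells in chamber slides were treated at 4 μM for 72 h. They were fixed in 3% paraformaldehyde and then in methanol at 4 °C. Staining used X-gal in sodium phosphate buffer with ferro/ferricyanide, 1 mM MgCl₂ and citric acid for 24 h. Senescent cells were scored by microscopy as enlarged, flattened and blue.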

[16] = test system: HeLa; assay: Change in HDAC-7 mRNA expression in human HeLa cells at 4 uM after 48 hrs by RT-PCR analysis; type: functional, cell-based
In short: (§3)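 HeLa cells were treated at 4 μM for 48 h before RNA isolation. cDNA was amplified by RT-PCR with gene-specific primers, using GAPDH as loading control. Products were run on 1% agarose gel with ethidium bromide, and band intensity was quantified by densitometry.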

[17] = test system: HeLa; assay: Downregulation of HDAC-1 mRNA expression in human HeLa cells at 4 uM after 48 hrs by RT-PCR analysis; type: functional, cell-based; in short: as §3
[18] = test system: HeLa; assay: Upregulation of p53 mRNA expression in human HeLa cells at 4 uM after 48 hrs by RT-PCR analysis; type: functional, cell-based; in short: as §3
[19] = test system: HeLa; assay: Downregulation of HDAC-5 mRNA expression in human HeLa cells at 4 uM after 48 hrs by RT-PCR analysis; type: functional, cell-based; in short: as §3
[20] = test system: HeLa; assay: Change in HDAC-6 mRNA expression in human HeLa cells at 4 uM after 48 hrs by RT-PCR analysis; type: functional, cell-based; in short: as §3
[21] = test system: HeLa; assay: Downregulation of EZH2 mRNA expression in human HeLa cells at 4 uM after 48 hrs by RT-PCR analysis; type: functional, cell-based; in short: as §3
[22] = test system: HeLa; assay: Upregulation of p21 mRNA expression in human HeLa cells at 4 uM after 48 hrs by RT-PCR analysis; type: functional, cell-based; in short: as §3
[23] = test system: HeLa; assay: Downregulation of HDAC-2 mRNA expression in human HeLa cells at 4 uM after 48 hrs by RT-PCR analysis; type: functional, cell-based; in short: as §3
[24] = test system: HeLa; assay: Induction of human p16 promoter activity transfected in human HeLa cells at 4 uM after 48 hrs by luciferase-based luminescence assay; type: cell-based
In short: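 A 1.4 kb human p16 promoter in pGL3-basic luciferase vector was co-transfected into HeLa with a β-gal plasmid. Cells were then treated at 4 μM for 48 h. Lysate luciferase luminescence was normalized to β-galactosidase as internal control.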

| SMILES | pIC50 [1] | pIC50 [2] | pIC50 [5] | Ratio IC50 [7] | pIC50 [10] | Ratio IC50 [13] | Ratio IC50 [14] | further results |
| --- | --- | --- | --- | --- | --- | --- | --- | --- |
| Cc1nc2ccccc2c(=O)n1-c1ccccc1Cn1cc(S)nn1 | 3.72 | 4.58 | 4.82 | 17.22 | 4.96 | 12.61 | 7.2 | Activity [3]: 71%; Activity [4]: 7%; Activity [6]: 21%; Activity [8]: 22%; Activity [9]: 69%; Activity [11]: 4%; Activity [12]: 6% |
| CCCc1cn(Cc2ccccc2-n2c(C)nc3cc(OC)c(OC)cc3c2=O)nn1 | 4.13 | 4.65 | 4.84 | 5.58 | 4.88 | 5.13 | 3.3 |  |
| COc1cccc(-c2cn(Cc3ccccc3-n3c(C)nc4cc(OC)c(OC)cc4c3=O)nn2)c1 | 4.29 | 4.65 | 4.82 | 4.29 | 4.93 | 3.37 | 2.27 |  |
| COc1cc2nc(C)n(-c3ccccc3Cn3cc(S)nn3)c(=O)c2cc1OC | 3.67 | 4.52 | 5.01 | 20.38 | 4.98 | 21.9 | 7.03 | Activity [3]: 71%; Activity [4]: 6%; Activity [6]: 20%; Activity [8]: 23%; Activity [9]: 70%; Activity [11]: 5%; Activity [12]: 5% |
| COc1cc2nc(C)n(-c3ccccc3Cn3cc(-c4cccc(C)c4)nn3)c(=O)c2cc1OC | 4.25 | 4.50 | 4.74 | 3.88 | 4.84 | 3.1 | 1.77 |  |
| CCCCCCc1cn(Cc2ccccc2-n2c(C)nc3cc(OC)c(OC)cc3c2=O)nn1 | 4.28 | 4.62 | 4.75 | 3.62 | 4.84 | 2.98 | 2.2 |  |
| COc1cccc2c1C(=O)c1c(O)c3c(c(O)c1C2=O)C[C@@](O)(C(=O)CO)C[C@@H]3O[C@H]1C[C@H](N)[C@H](O)[C@H](C)O1 |  |  |  |  |  |  |  | Activity [15]: Active; Activity [16]: inactive; Activity [17]: Active; Activity [18]: Active; Activity [19]: Active; Activity [20]: inactive; Activity [21]: Active; Activity [22]: Active; Activity [23]: Active; Activity [24]: Active |
| COc1cc2nc(C)n(-c3ccccc3Cn3nnc4ncccc43)c(=O)c2cc1OC | 4.10 | 4.71 | 4.73 | 6.64 | 4.93 | 4.25 | 4.01 |  |
| Cc1nc2ccccc2c(=O)n1-c1ccccc1Cn1ccnn1 | 4.12 | 4.65 | 4.82 | 4.62 | 4.78 | 4.97 | 3.39 |  |
| COc1cc2nc(C)n(-c3ccccc3Cn3cc(-c4cc5ccccc5c5ccccc45)nn3)c(=O)c2cc1OC | 4.05 | 4.59 | 4.88 | 6.95 | 4.89 | 6.72 | 3.47 |  |
| COc1cc2nc(C)n(-c3ccccc3Cn3cc(CO)nn3)c(=O)c2cc1OC | 3.96 | 4.55 | 4.80 | 9.25 | 4.93 | 6.94 | 3.92 |  |
| COc1cc2nc(C)n(-c3ccccc3Cn3cc(-c4ccccc4)nn3)c(=O)c2cc1OC | 4.19 | 4.59 | 5.04 | 4.66 | 4.86 | 6.96 | 2.5 |  |
| COc1ccc(-c2cn(Cc3ccccc3-n3c(C)nc4ccccc4c3=O)nn2)cc1 | 3.94 | 4.65 | 4.84 | 9.06 | 4.89 | 8.05 | 5.17 |  |
| COc1cc2nc(C)n(-c3ccccc3Cn3cc(-c4ccc(-c5ccccc5)cc4)nn3)c(=O)c2cc1OC | 4.15 | 4.65 | 4.98 | 5.01 | 4.85 | 6.78 | 3.16 |  |
| COc1ccc2cc(-c3cn(Cc4ccccc4-n4c(C)nc5ccccc5c4=O)nn3)ccc2c1 | 3.75 | 4.71 | 5.06 | 20.5 | 5.06 | 20.41 | 9.11 | Activity [3]: 73%; Activity [4]: 5%; Activity [6]: 17%; Activity [8]: 22%; Activity [9]: 72%; Activity [11]: 5%; Activity [12]: 5% |
| COc1cc2nc(C)n(-c3ccccc3Cn3cc(-c4ccccn4)nn3)c(=O)c2cc1OC | 3.60 | 4.68 | 4.73 | 23.84 | 4.98 | 13.54 | 12.11 | Activity [3]: 72%; Activity [4]: 7%; Activity [6]: 19%; Activity [8]: 22%; Activity [9]: 69%; Activity [11]: 5%; Activity [12]: 7% |
| COc1cc2nc(C)n(-c3ccccc3Cn3cc(CCO)nn3)c(=O)c2cc1OC | 3.91 | 4.58 | 4.85 | 7.75 | 4.80 | 8.85 | 4.66 |  |
| COc1cc2nc(C)n(-c3ccccc3Cn3cc(-c4ccc(C)cc4)nn3)c(=O)c2cc1OC | 3.69 | 4.55 | 4.84 | 20.56 | 5.00 | 14.16 | 7.28 | Activity [3]: 72%; Activity [4]: 6%; Activity [6]: 17%; Activity [8]: 22%; Activity [9]: 71%; Activity [11]: 5%; Activity [12]: 7% |
| COc1ccc2cc(-c3cn(Cc4ccccc4-n4c(C)nc5cc(OC)c(OC)cc5c4=O)nn3)ccc2c1 | 4.17 | 4.55 | 4.74 | 4.65 | 4.84 | 3.74 | 2.42 |  |
| COc1ccc(-c2cn(Cc3ccccc3-n3c(C)nc4cc(OC)c(OC)cc4c3=O)nn2)cc1 | 4.14 | 4.65 | 4.86 | 6.06 | 4.93 | 5.15 | 3.2 |  |
| CCCCCC(O)c1cn(Cc2ccccc2-n2c(C)nc3cc(OC)c(OC)cc3c2=O)nn1 (centres undefined) | 4.32 | 4.64 | 4.75 | 3 | 4.80 | 2.68 | 2.09 |  |
| COc1cc2nc(C)n(-c3ccccc3Cn3cc(-c4cccnc4)nn3)c(=O)c2cc1OC | 4.27 | 4.70 | 4.99 | 4.07 | 4.88 | 5.3 | 2.7 |  |
| COc1cc2nc(C)n(-c3ccccc3Cn3ccnn3)c(=O)c2cc1OC | 4.01 | 4.54 | 4.63 | 7.77 | 4.90 | 4.13 | 3.4 |  |
